Experimental data published in paper PMC11316633 (European journal of medicinal chemistry, 2024).
Like-named read-outs stand apart in the source and are kept apart here.

How the values were obtained:
[1] = molecular target: CDK7/Cyclin H/MNAT1 (Homo sapiens, UniProt P50613); assay: Adapta Eu kinase assay; format: biochemical
How it was run: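 CDK7/Cyclin H/MNAT1 complex tested by an outside contract service in Adapta Eu format, with ATP at its Km concentration.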

[2] = molecular target: CDK7 (Homo sapiens, UniProt P50613); assay: Immunoblot analysis of CDK7 degradation in Jurkat cells; format: cell-based; conditions: Jurkat cells, 16 h, Western blot
CDK7, sequence (P50613 2-346 limits assumed): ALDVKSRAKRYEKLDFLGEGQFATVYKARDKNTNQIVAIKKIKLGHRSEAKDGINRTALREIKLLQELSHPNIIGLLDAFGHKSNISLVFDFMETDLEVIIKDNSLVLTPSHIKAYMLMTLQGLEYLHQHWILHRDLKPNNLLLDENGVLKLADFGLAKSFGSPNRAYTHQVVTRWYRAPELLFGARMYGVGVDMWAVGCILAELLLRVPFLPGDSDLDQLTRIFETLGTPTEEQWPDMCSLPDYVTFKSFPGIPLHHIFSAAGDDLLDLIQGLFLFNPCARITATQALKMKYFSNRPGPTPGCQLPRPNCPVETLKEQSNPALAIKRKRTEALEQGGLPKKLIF
CDK7, sequence (P51946 whole entry partner): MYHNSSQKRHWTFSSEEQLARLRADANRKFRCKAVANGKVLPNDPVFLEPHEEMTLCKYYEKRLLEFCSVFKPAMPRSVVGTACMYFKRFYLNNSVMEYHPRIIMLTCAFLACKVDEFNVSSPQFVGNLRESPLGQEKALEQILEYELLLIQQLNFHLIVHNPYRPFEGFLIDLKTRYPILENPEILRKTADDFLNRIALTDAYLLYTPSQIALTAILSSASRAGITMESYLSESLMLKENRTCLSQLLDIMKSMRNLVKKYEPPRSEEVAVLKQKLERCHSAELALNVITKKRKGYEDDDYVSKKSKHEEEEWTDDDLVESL
CDK7, sequence (P51948 whole entry partner): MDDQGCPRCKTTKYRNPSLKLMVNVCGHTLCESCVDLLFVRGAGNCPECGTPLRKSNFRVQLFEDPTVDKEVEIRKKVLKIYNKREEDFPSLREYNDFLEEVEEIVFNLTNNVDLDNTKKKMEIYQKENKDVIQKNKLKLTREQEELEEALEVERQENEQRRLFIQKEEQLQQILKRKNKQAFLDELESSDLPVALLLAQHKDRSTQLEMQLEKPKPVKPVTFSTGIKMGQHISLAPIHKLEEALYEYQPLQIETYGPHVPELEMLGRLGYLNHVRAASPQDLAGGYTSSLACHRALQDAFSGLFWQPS
How it was run: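 Jurkat cells received test compound at 0.1 or 1 μM for 16 h, 0.1 μM for 0.5–24 h, or a concentration series for 6 h. Other arms were pretreated 2 h with MG132, MLN-4924, parent CDK7 inhibitor or VHL ligand, or used VHL-knockout Jurkat (6 h). Blots: RIPA lysis, 4–20% SDS-PAGE, nitrocellulose, anti-CDK7 1:1000, β-actin 1:5000, IRDye secondaries. Mean ± SEM of three biological replicates.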

CDK7/Cyclin H/MNAT1, sequence (P50613 whole entry): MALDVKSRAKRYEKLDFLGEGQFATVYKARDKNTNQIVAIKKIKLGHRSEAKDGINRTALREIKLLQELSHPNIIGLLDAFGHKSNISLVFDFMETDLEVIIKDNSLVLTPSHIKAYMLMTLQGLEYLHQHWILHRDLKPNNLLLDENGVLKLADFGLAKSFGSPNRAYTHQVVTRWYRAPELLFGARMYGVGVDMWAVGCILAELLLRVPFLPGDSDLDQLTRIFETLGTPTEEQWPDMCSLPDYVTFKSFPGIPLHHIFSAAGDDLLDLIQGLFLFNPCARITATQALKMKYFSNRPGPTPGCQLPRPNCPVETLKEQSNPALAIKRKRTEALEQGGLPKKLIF
CDK7/Cyclin H/MNAT1, sequence (P51946 whole entry partner): as the sequence (P51946 whole entry partner) above
CDK7/Cyclin H/MNAT1, sequence (P51948 whole entry partner): as the sequence (P51948 whole entry partner) above

Compound	IC50 [1]	CDK7 degradation (in words) ([2]; 1 μM)	also measured
CN(C)C[C@@H](NC(=O)N1Cc2c(NC(=O)c3ccc(C(=O)NCCCC#Cc4cccc5c4C(=O)N(C4CCC(=O)NC4=O)C5=O)cc3)n[nH]c2C1(C)C)c1ccccc1 (stereo partly drawn) [Compound 8, N1-(5-(((S)-2-(dimethylamino)-1-phenylethyl)carbamoyl)-6,6-dimethyl-1,4,5,6-tetrahydropyrrolo[3,4-c]pyrazol-3-yl)-N4-(5-(2-(2,6-dioxopiperidin-3-yl)-1,3-dioxoisoindolin-4-yl)pent-4-yn-1-yl)terephthalamide]	6.9 nM	–	–
Cc1ncsc1-c1ccc([C@H](C)NC(=O)[C@@H]2C[C@@H](O)CN2C(=O)[C@@H](NC(=O)CCNC(=O)c2ccc(C(=O)Nc3n[nH]c4c3CN(C(=O)N[C@H](CN(C)C)c3ccccc3)C4(C)C)cc2)C(C)(C)C)cc1 [Compound 10, N1-(5-(((S)-2-(dimethylamino)-1-phenylethyl)carbamoyl)-6,6-dimethyl-1,4,5,6-tetrahydropyrrolo[3,4-c]pyrazol-3-yl)-N4-(3-(((S)-1-((2S,4R)-4-hydroxy-2-(((S)-1-(4-(4-methylthiazol-5-yl)phenyl)ethyl)carbamoyl)pyrrolidin-1-yl)-3,3-dimethyl-1-oxobutan-2-yl)amino)-3-oxopropyl)terephthalamide]	–	moderate degradation	–
Cc1ncsc1-c1ccc([C@H](C)NC(=O)[C@@H]2C[C@@H](O)CN2C(=O)[C@@H](NC(=O)CCCCCCCNC(=O)c2ccc(C(=O)Nc3n[nH]c4c3CN(C(=O)N[C@H](CN(C)C)c3ccccc3)C4(C)C)cc2)C(C)(C)C)cc1 [Compound 13, N1-(5-(((S)-2-(dimethylamino)-1-phenylethyl)carbamoyl)-6,6-dimethyl-1,4,5,6-tetrahydropyrrolo[3,4-c]pyrazol-3-yl)-N4-(8-(((S)-1-((2S,4R)-4-hydroxy-2-(((S)-1-(4-(4-methylthiazol-5-yl)phenyl)ethyl)carbamoyl)pyrrolidin-1-yl)-3,3-dimethyl-1-oxobutan-2-yl)amino)-8-oxooctyl)terephthalamide]	7.8 nM	–	reduction in CDK7 protein ([2]; 0.1 μM or 1 μM): more than 80%
Cc1ncsc1-c1ccc([C@H](C)NC(=O)[C@@H]2C[C@@H](O)CN2C(=O)[C@@H](NC(=O)CCOCCOCCNC(=O)c2ccc(C(=O)Nc3n[nH]c4c3CN(C(=O)N[C@H](CN(C)C)c3ccccc3)C4(C)C)cc2)C(C)(C)C)cc1 [Compound 15, N1-(5-(((S)-2-(dimethylamino)-1-phenylethyl)carbamoyl)-6,6-dimethyl-1,4,5,6-tetrahydropyrrolo[3,4-c]pyrazol-3-yl)-N4-(2-(2-(3-(((S)-1-((2S,4R)-4-hydroxy-2-(((S)-1-(4-(4-methylthiazol-5-yl)phenyl)ethyl)carbamoyl)pyrrolidin-1-yl)-3,3-dimethyl-1-oxobutan-2-yl)amino)-3-oxopropoxy)ethoxy)ethyl)terephthalamide]	7.6 nM	–	–
Cc1ncsc1-c1ccc([C@H](C)NC(=O)[C@@H]2C[C@@H](O)CN2C(=O)[C@@H](NC(=O)CCCCCc2ccc(C(=O)Nc3n[nH]c4c3CN(C(=O)N[C@H](CN(C)C)c3ccccc3)C4(C)C)cc2)C(C)(C)C)cc1 [Compound 18, N-((S)-2-(dimethylamino)-1-phenylethyl)-3-(4-(6-(((S)-1-((2S,4R)-4-hydroxy-2-(((S)-1-(4-(4-methylthiazol-5-yl)phenyl)ethyl)carbamoyl)pyrrolidin-1-yl)-3,3-dimethyl-1-oxobutan-2-yl)amino)-6-oxohexyl)benzamido)-6,6-dimethyl-4,6-dihydropyrrolo[3,4-c]pyrazole-5(1H)-carboxamide]	20.3 nM	–	CDK7 degradation (in words) ([2]; 0.1 μM or 1 μM): slightly decreased degradation activity
Cc1ncsc1-c1ccc(CNC(=O)C2CC(O)CN2C(=O)C(NC(=O)C2(F)CC2)C(C)(C)C)c(OCCCCCCCCNC(=O)c2ccc(C(=O)Nc3n[nH]c4c3CN(C(=O)N[C@H](CN(C)C)c3ccccc3)C4(C)C)cc2)c1 (stereo partly drawn) [Compound 20, N1-(5-(((S)-2-(dimethylamino)-1-phenylethyl)carbamoyl)-6,6-dimethyl-1,4,5,6-tetrahydropyrrolo[3,4-c]pyrazol-3-yl)-N4-(8-(2-((1-(2-(1-fluorocyclopropane-1-carboxamido)-3,3-dimethylbutanoyl)-4-hydroxypyrrolidine-2-carboxamido)methyl)-5-(4-methylthiazol-5-yl)phenoxy)octyl)terephthalamide]	12.1 nM	moderate reduction of CDK7 protein levels	–
Cc1ncsc1-c1ccc(CNC(=O)C2CC(O)CN2C(=O)C(NC(=O)C2(F)CC2)C(C)(C)C)c(OCCOCCOCCNC(=O)c2ccc(C(=O)Nc3n[nH]c4c3CN(C(=O)N[C@H](CN(C)C)c3ccccc3)C4(C)C)cc2)c1 (stereo partly drawn) [Compound 21, N1-(5-(((S)-2-(dimethylamino)-1-phenylethyl)carbamoyl)-6,6-dimethyl-1,4,5,6-tetrahydropyrrolo[3,4-c]pyrazol-3-yl)-N4-(2-(2-(2-(2-((1-(2-(1-fluorocyclopropane-1-carboxamido)-3,3-dimethylbutanoyl)-4-hydroxypyrrolidine-2-carboxamido)methyl)-5-(4-methylthiazol-5-yl)phenoxy)ethoxy)ethoxy)ethyl)terephthalamide]	13.4 nM	moderate reduction of CDK7 protein levels	–
CC(=O)N[C@H](C(=O)N1C[C@H](O)C[C@H]1C(=O)N[C@@H](C)c1ccc(-c2scnc2C(=O)NCCCCCNC(=O)c2ccc(C(=O)Nc3n[nH]c4c3CN(C(=O)N[C@H](CN(C)C)c3ccccc3)C4(C)C)cc2)cc1)C(C)(C)C [Compound 22, N1-(5-(5-(4-((S)-1-((2S,4R)-1-((S)-2-acetamido-3,3-dimethylbutanoyl)-4-hydroxypyrrolidine-2-carboxamido)ethyl)phenyl)thiazole-4-carboxamido)pentyl)-N4-(5-(((S)-2-(dimethylamino)-1-phenylethyl)carbamoyl)-6,6-dimethyl-1,4,5,6-tetrahydropyrrolo[3,4-c]pyrazol-3-yl)terephthalamide]	–	moderate reduction of CDK7 protein levels	–
N1-(5-(((R)-2-(dimethylamino)-1-phenylethyl)carbamoyl)-6,6-dimethyl-1,4,5,6-tetrahydropyrrolo[3,4-c]pyrazol-3-yl)-N4-((S)-14-((2S,4R)-4-hydroxy-2-(((S)-1-(4-(4-methylthiazol-5-yl)phenyl)ethyl)carbamoyl)pyrrolidine-1-carbonyl)-15,15-dimethyl-12-oxo-3,6,9-trioxa-13-azahexadecyl)terephthalamide [Compound 16]	–	–	IC50 ([1]; read-out: IC50 (CDK7 binding affinity, Table 2), VHL-based compounds, Adapta Eu kinase assay, Km ATP): 13.7 nM
